Data taken from ChEMBL document CHEMBL2086252, “Syntheses and evaluation of anticonvulsant activity of novel branched alkyl carbamates” (J Med Chem, 2012).
The source made the active and inactive calls. The rule behind the calls is not given here.

What was measured:
Mus musculus [1] = test: Anticonvulsant activity in albino CF1 mouse assessed as protection against subcutaneous metrazol-induced seizures at 30 mg/kg, ip after 0.5 hrs; format: functional, organism-based; set-up: dose 30 mg/kg
Procedure, shortened: (§1)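 Mice dosed ip at 30, 100 or 300 mg/kg, then tested 0.5 h and 4 h after administration in the MES or scMet test. Protection was recorded as animals protected over animals tested. Neurotoxicity was recorded as motor impairment or sedation, as animals affected over animals tested.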

Mus musculus [2] = test: Anticonvulsant activity in albino CF1 mouse assessed as protection against subcutaneous metrazol-induced seizures at 100 mg/kg, ip after 0.5 hrs; format: functional, organism-based; set-up: dose 100 mg/kg; procedure, shortened: as §1
Mus musculus [3] = test: Anticonvulsant activity in albino CF1 mouse assessed as protection against subcutaneous metrazol-induced seizures at 300 mg/kg, ip after 0.5 hrs; format: functional, organism-based; set-up: dose 300 mg/kg; procedure, shortened: as §1
Mus musculus [4] = test: Anticonvulsant activity in albino CF1 mouse assessed as protection against subcutaneous metrazol-induced seizures at 30 mg/kg, ip after 4 hrs; format: functional, organism-based; set-up: dose 30 mg/kg; procedure, shortened: as §1
Mus musculus [5] = test: Anticonvulsant activity in albino CF1 mouse assessed as protection against subcutaneous metrazol-induced seizures at 100 mg/kg, ip after 4 hrs; format: functional, organism-based; set-up: dose 100 mg/kg; procedure, shortened: as §1
Mus musculus [6] = test: Anticonvulsant activity in albino CF1 mouse assessed as protection against subcutaneous metrazol-induced seizures at 300 mg/kg, ip after 4 hrs; format: functional, organism-based; set-up: dose 300 mg/kg; procedure, shortened: as §1
Mus musculus [7] = test: Anticonvulsant activity in albino CF1 mouse assessed as protection against maximal electroshock-induced seizures at 30 mg/kg, ip after 0.5 hrs; format: functional, organism-based; set-up: dose 30 mg/kg; procedure, shortened: as §1
Mus musculus [8] = test: Anticonvulsant activity in albino CF1 mouse assessed as protection against maximal electroshock-induced seizures at 100 mg/kg, ip after 0.5 hrs; format: functional, organism-based; set-up: dose 100 mg/kg; procedure, shortened: as §1
Mus musculus [9] = test: Anticonvulsant activity in albino CF1 mouse assessed as protection against maximal electroshock-induced seizures at 300 mg/kg, ip after 0.5 hrs; format: functional, organism-based; set-up: dose 300 mg/kg; procedure, shortened: as §1
Mus musculus [10] = test: Anticonvulsant activity in albino CF1 mouse assessed as protection against maximal electroshock-induced seizures at 30 mg/kg, ip after 4 hrs; format: functional, organism-based; set-up: dose 30 mg/kg; procedure, shortened: as §1
Mus musculus [11] = test: Anticonvulsant activity in albino CF1 mouse assessed as protection against maximal electroshock-induced seizures at 100 mg/kg, ip after 4 hrs; format: functional, organism-based; set-up: dose 100 mg/kg; procedure, shortened: as §1
Mus musculus [12] = test: Anticonvulsant activity in albino CF1 mouse assessed as protection against maximal electroshock-induced seizures at 300 mg/kg, ip after 4 hrs; format: functional, organism-based; set-up: dose 300 mg/kg; procedure, shortened: as §1
Mus musculus [13] = test: Neurotoxicity in albino CF1 mouse assessed as minimal motor impairment at 30 mg/kg, ip after 0.5 hrs by rotarod test; format: toxicity, organism-based; set-up: dose 30 mg/kg, route intraperitoneal; settings: in vivo; procedure, shortened: as §1
Mus musculus [14] = test: Neurotoxicity in albino CF1 mouse assessed as minimal motor impairment at 100 mg/kg, ip after 0.5 hrs by rotarod test; format: toxicity, organism-based; set-up: dose 100 mg/kg, route intraperitoneal; settings: in vivo; procedure, shortened: as §1
Mus musculus [15] = test: Neurotoxicity in albino CF1 mouse assessed as minimal motor impairment at 300 mg/kg, ip after 0.5 hrs by rotarod test; format: toxicity, organism-based; set-up: dose 300 mg/kg, route intraperitoneal; settings: in vivo; procedure, shortened: as §1
Mus musculus [16] = test: Neurotoxicity in albino CF1 mouse assessed as minimal motor impairment at 30 mg/kg, ip after 4 hrs by rotarod test; format: toxicity, organism-based; set-up: dose 30 mg/kg, route intraperitoneal; settings: in vivo; procedure, shortened: as §1
Mus musculus [17] = test: Neurotoxicity in albino CF1 mouse assessed as minimal motor impairment at 100 mg/kg, ip after 4 hrs by rotarod test; format: toxicity, organism-based; set-up: dose 100 mg/kg, route intraperitoneal; settings: in vivo; procedure, shortened: as §1
Mus musculus [18] = test: Neurotoxicity in albino CF1 mouse assessed as minimal motor impairment at 300 mg/kg, ip after 4 hrs by rotarod test; format: toxicity, organism-based; set-up: dose 300 mg/kg, route intraperitoneal; settings: in vivo; procedure, shortened: as §1
Rattus norvegicus [19] = test: Anticonvulsant activity in Sprague-Dawley albino rat assessed as protection against maximal electroshock-induced seizures at 30 mg/kg, po after 30 mins; format: functional, organism-based; set-up: dose 30 mg/kg
Procedure, shortened: (§2)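 Rats dosed orally. Anti-MES protection was scored as animals protected over animals tested at each time after dosing. Neurotoxicity was scored as motor impairment or sedation, as animals affected over animals tested.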

Rattus norvegicus [20] = test: Anticonvulsant activity in Sprague-Dawley albino rat assessed as protection against maximal electroshock-induced seizures at 30 mg/kg, po after 1 hr; format: functional, organism-based; set-up: dose 30 mg/kg; procedure, shortened: as §2
Rattus norvegicus [21] = test: Anticonvulsant activity in Sprague-Dawley albino rat assessed as protection against maximal electroshock-induced seizures at 30 mg/kg, po after 2 hrs; format: functional, organism-based; set-up: dose 30 mg/kg; procedure, shortened: as §2
Rattus norvegicus [22] = test: Neurotoxicity in Sprague-Dawley albino rat assessed as minimal motor impairment at 30 mg/kg, po by rotarod test; format: toxicity, organism-based; set-up: dose 30 mg/kg, route oral; settings: in vivo; procedure, shortened: as §2
Rattus norvegicus [23] = test: Anticonvulsant activity in Sprague-Dawley albino rat assessed as protection against pilocarpine-induced status epilepticus at 200 mg/kg, ip; format: functional, organism-based; set-up: dose 200 mg/kg
Procedure, shortened: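 Pilocarpine status epilepticus model in rats. Number and severity of convulsive seizures were observed behaviourally.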

Rattus norvegicus [24] = test: Neurotoxicity in pilocarpine-induced status epilepticus Sprague-Dawley albino rat model assessed as minimal motor impairment at 100 mg/kg, ip after 0.25 hr by rotarod test; format: toxicity, organism-based; set-up: dose 100 mg/kg, route intraperitoneal; settings: in vivo
Rattus norvegicus [25] = test: Neurotoxicity in pilocarpine-induced status epilepticus Sprague-Dawley albino rat model assessed as minimal motor impairment at 300 mg/kg, ip after 0.25 hr by rotarod test; format: toxicity, organism-based; set-up: dose 300 mg/kg, route intraperitoneal; settings: in vivo
Procedure, shortened: (§3)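 Rat pilocarpine status epilepticus model: test carbamate given at 0 or 30 min after the first observed Racine stage 3 motor seizure, which marks SE onset. Neurotoxicity was scored within the same model.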

Rattus norvegicus [26] = test: Neurotoxicity in pilocarpine-induced status epilepticus Sprague-Dawley albino rat model assessed as minimal motor impairment at 100 mg/kg, ip after 0.5 hrs by rotarod test; format: toxicity, organism-based; set-up: dose 100 mg/kg, route intraperitoneal; settings: in vivo
Rattus norvegicus [27] = test: Neurotoxicity in pilocarpine-induced status epilepticus Sprague-Dawley albino rat model assessed as minimal motor impairment at 300 mg/kg, ip after 0.5 hrs by rotarod test; format: toxicity, organism-based; set-up: dose 300 mg/kg, route intraperitoneal; settings: in vivo; procedure, shortened: as §3
Rattus norvegicus [28] = test: Neurotoxicity in pilocarpine-induced status epilepticus Sprague-Dawley albino rat model assessed as minimal motor impairment at 100 mg/kg, ip after 1 hr by rotarod test; format: toxicity, organism-based; set-up: dose 100 mg/kg, route intraperitoneal; settings: in vivo
Rattus norvegicus [29] = test: Neurotoxicity in pilocarpine-induced status epilepticus Sprague-Dawley albino rat model assessed as minimal motor impairment at 300 mg/kg, ip after 1 hr by rotarod test; format: toxicity, organism-based; set-up: dose 300 mg/kg, route intraperitoneal; settings: in vivo; procedure, shortened: as §3
Rattus norvegicus [30] = test: Neurotoxicity in pilocarpine-induced status epilepticus Sprague-Dawley albino rat model assessed as minimal motor impairment at 100 mg/kg, ip after 2 hrs by rotarod test; format: toxicity, organism-based; set-up: dose 100 mg/kg, route intraperitoneal; settings: in vivo
Rattus norvegicus [31] = test: Neurotoxicity in pilocarpine-induced status epilepticus Sprague-Dawley albino rat model assessed as minimal motor impairment at 300 mg/kg, ip after 2 hrs by rotarod test; format: toxicity, organism-based; set-up: dose 300 mg/kg, route intraperitoneal; settings: in vivo; procedure, shortened: as §3
Rattus norvegicus [32] = test: Neurotoxicity in pilocarpine-induced status epilepticus Sprague-Dawley albino rat model assessed as minimal motor impairment at 100 mg/kg, ip after 4 hrs by rotarod test; format: toxicity, organism-based; set-up: dose 100 mg/kg, route intraperitoneal; settings: in vivo
Rattus norvegicus [33] = test: Anticonvulsant activity in Sprague-Dawley albino rat assessed as protection against maximal electroshock-induced seizures at 30 mg/kg, po after 15 mins; format: functional, organism-based; set-up: dose 30 mg/kg; procedure, shortened: as §2
Rattus norvegicus [34] = test: Anticonvulsant activity in Sprague-Dawley albino rat assessed as protection against maximal electroshock-induced seizures at 30 mg/kg, po after 4 hrs; format: functional, organism-based; set-up: dose 30 mg/kg; procedure, shortened: as §2
Rattus norvegicus [35] = test: Neurotoxicity in pilocarpine-induced status epilepticus Sprague-Dawley albino rat model assessed as minimal motor impairment at 30 mg/kg, ip after 0.25 hr by rotarod test; format: toxicity, organism-based; set-up: dose 30 mg/kg, route intraperitoneal; settings: in vivo; procedure, shortened: as §3
Rattus norvegicus [36] = test: Neurotoxicity in pilocarpine-induced status epilepticus Sprague-Dawley albino rat model assessed as minimal motor impairment at 30 mg/kg, ip after 0.5 hrs by rotarod test; format: toxicity, organism-based; set-up: dose 30 mg/kg, route intraperitoneal; settings: in vivo; procedure, shortened: as §3
Rattus norvegicus [37] = test: Neurotoxicity in pilocarpine-induced status epilepticus Sprague-Dawley albino rat model assessed as minimal motor impairment at 30 mg/kg, ip after 1 hr by rotarod test; format: toxicity, organism-based; set-up: dose 30 mg/kg, route intraperitoneal; settings: in vivo; procedure, shortened: as §3
Rattus norvegicus [38] = test: Neurotoxicity in pilocarpine-induced status epilepticus Sprague-Dawley albino rat model assessed as minimal motor impairment at 30 mg/kg, ip after 2 hrs by rotarod test; format: toxicity, organism-based; set-up: dose 30 mg/kg, route intraperitoneal; settings: in vivo; procedure, shortened: as §3
Rattus norvegicus [39] = test: Neurotoxicity in pilocarpine-induced status epilepticus Sprague-Dawley albino rat model assessed as minimal motor impairment at 300 mg/kg, ip after 4 hrs by rotarod test; format: toxicity, organism-based; set-up: dose 300 mg/kg, route intraperitoneal; settings: in vivo; procedure, shortened: as §3
Rattus norvegicus [40] = test: Neurotoxicity in pilocarpine-induced status epilepticus Sprague-Dawley albino rat model assessed as minimal motor impairment at 30 mg/kg, ip after 4 hrs by rotarod test; format: toxicity, organism-based; set-up: dose 30 mg/kg, route intraperitoneal; settings: in vivo; procedure, shortened: as §3
Rattus norvegicus [41] = test: Anticonvulsant activity in Sprague-Dawley albino rat assessed as protection against pilocarpine-induced status epilepticus at 130 mg/kg, ip administered 0 and 30 mins after status epilepticus onset

Compound | Activity (Mus musculus [1]) | Activity (Mus musculus [2]) | Activity (Mus musculus [3]) | Activity (Mus musculus [4]) | Activity (Mus musculus [5]) | Activity (Mus musculus [6]) | Activity (Mus musculus [7]) | Activity (Mus musculus [9]) | Activity (Mus musculus [10]) | Activity (Mus musculus [11]) | Activity (Mus musculus [12]) | Activity (Mus musculus [13]) | Activity (Mus musculus [14]) | Activity (Mus musculus [15]) | Activity (Mus musculus [16]) | Activity (Mus musculus [17]) | Activity (Mus musculus [18]) | Activity (Rattus norvegicus [19]) | Activity (Rattus norvegicus [21]) | Activity (Rattus norvegicus [22]) | other results
CC(C)(C)COC(N)=O | inactive | inactive | inactive | inactive | inactive | inactive | inactive | inactive | inactive | inactive | inactive | Non-toxic | Non-toxic | Non-toxic | Non-toxic | Non-toxic | Non-toxic | inactive | inactive | Non-toxic | Activity (Mus musculus [8]): inactive; Activity (Rattus norvegicus [20]): inactive; Activity (Rattus norvegicus [23]): Active; Activity (Rattus norvegicus [24]): Non-toxic; Activity (Rattus norvegicus [25]): Toxic; Activity (Rattus norvegicus [26]): Non-toxic; Activity (Rattus norvegicus [27]): Toxic; Activity (Rattus norvegicus [28]): Non-toxic; Activity (Rattus norvegicus [29]): Toxic; Activity (Rattus norvegicus [30]): Non-toxic; Activity (Rattus norvegicus [31]): Toxic; Activity (Rattus norvegicus [32]): Non-toxic
CC1(C)C(COC(N)=O)C1(C)C | inactive | inactive | Active | inactive | inactive | inactive | inactive | Active | inactive | inactive | inactive | Non-toxic | Non-toxic | Toxic | Non-toxic | Non-toxic | Non-toxic | inactive | inactive | Non-toxic | Activity (Rattus norvegicus [33]): inactive; Activity (Rattus norvegicus [34]): inactive; Activity (Rattus norvegicus [24]): Toxic; Activity (Rattus norvegicus [25]): Toxic; Activity (Rattus norvegicus [35]): Non-toxic; Activity (Rattus norvegicus [26]): Toxic; Activity (Rattus norvegicus [27]): Toxic; Activity (Rattus norvegicus [36]): Non-toxic; Activity (Rattus norvegicus [28]): Toxic; Activity (Rattus norvegicus [29]): Toxic; Activity (Rattus norvegicus [37]): Non-toxic; Activity (Rattus norvegicus [30]): Non-toxic; Activity (Rattus norvegicus [31]): Toxic; Activity (Rattus norvegicus [38]): Non-toxic; Activity (Rattus norvegicus [32]): Non-toxic; Activity (Rattus norvegicus [39]): Non-toxic; Activity (Rattus norvegicus [40]): Non-toxic; Activity (Rattus norvegicus [41]): inactive
